Laboratory results reported in ChEMBL document CHEMBL3046615, “Isolation of nematicidal compounds from Tagetes patula L. yellow flowers: structure-activity relationship studies against cyst nematode Heterodera zeae infective stage larvae” (2011).
Activity calls are given as the source filed them. No cut-off for these calls is given here.

Key:
Heterodera zeae [1] = assay: Nematicidal activity against Heterodera zeae infective stage larvae assessed as nematode mortality at 0.5% under light conditions measured 72 hr post dose by stereoscopic microscopy; format: functional
In short: (§1)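 Freshly hatched H. zeae second-stage juveniles, 100 per Petri plate, three replicates. Samples in MeOH, DMSO or water were tested in glass cavity blocks; petroleum ether samples were dried onto the block and larvae transferred on agar pieces. Percentages are dilutions of 30 mg/mL stocks (extracts/fractions) or 1 mg/mL stocks (pure compounds). Incubated at 28 ± 2 °C in light or dark box; mortality averaged over three replicates.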

Heterodera zeae [2] = assay: Nematicidal activity against Heterodera zeae infective stage larvae assessed as nematode mortality at 0.5% under light conditions measured 48 hr post dose by stereoscopic microscopy; format: functional; in short: as §1
Heterodera zeae [3] = assay: Nematicidal activity against Heterodera zeae infective stage larvae assessed as nematode mortality at 1% under dark conditions measured 24 hr post dose by stereoscopic microscopy; format: functional; in short: as §1
Heterodera zeae [4] = assay: Nematicidal activity against Heterodera zeae infective stage larvae assessed as nematode mortality at 0.125% under light conditions measured 48 hr post dose by stereoscopic microscopy; format: functional; in short: as §1
Heterodera zeae [5] = assay: Nematicidal activity against Heterodera zeae infective stage larvae assessed as nematode mortality at 0.25% under light conditions measured 48 hr post dose by stereoscopic microscopy; format: functional; in short: as §1
Heterodera zeae [6] = assay: Nematicidal activity against Heterodera zeae infective stage larvae assessed as nematode mortality at 0.125% under light conditions measured 24 hr post dose by stereoscopic microscopy; format: functional; in short: as §1
Heterodera zeae [7] = assay: Nematicidal activity against Heterodera zeae infective stage larvae assessed as nematode mortality at 0.25% under light conditions measured 24 hr post dose by stereoscopic microscopy; format: functional; in short: as §1
Heterodera zeae [8] = assay: Nematicidal activity against Heterodera zeae infective stage larvae assessed as nematode mortality at 0.5% under light conditions measured 24 hr post dose by stereoscopic microscopy; format: functional; in short: as §1
Heterodera zeae [9] = assay: Nematicidal activity against Heterodera zeae infective stage larvae assessed as nematode mortality at 1% under light conditions measured 24 hr post dose by stereoscopic microscopy; format: functional; in short: as §1
Heterodera zeae [10] = assay: Nematicidal activity against Heterodera zeae infective stage larvae assessed as nematode mortality at 0.125% under dark conditions measured 5 to 60 min post dose by stereoscopic microscopy; format: functional, organism-based
In short: (§2)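 H. zeae freshly hatched second-stage juveniles, 100 per plate, three replicates, at 28 ± 2 °C under light or in a dark box. Dilutions are % of a stock: 30 mg/mL for extracts/fractions, 1 mg/mL for pure compounds. Methanol-, DMSO- or water-soluble samples were tested in glass cavity blocks. Petroleum ether-soluble samples were air-dried in the block and covered with agar pieces bearing cultured larvae. Mortality was followed over 5–60 min; each value is the mean of three experiments.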

Heterodera zeae [11] = assay: Nematicidal activity against Heterodera zeae infective stage larvae assessed as nematode mortality at 0.25% under dark conditions measured 5 to 60 min post dose by stereoscopic microscopy; format: functional, organism-based; in short: as §2
Heterodera zeae [12] = assay: Nematicidal activity against Heterodera zeae infective stage larvae assessed as nematode mortality at 0.5% under dark conditions measured 5 to 60 min post dose by stereoscopic microscopy; format: functional, organism-based; in short: as §2
Heterodera zeae [13] = assay: Nematicidal activity against Heterodera zeae infective stage larvae assessed as nematode mortality at 1% under dark conditions measured 5 to 60 min post dose by stereoscopic microscopy; format: functional, organism-based; in short: as §2
Heterodera zeae [14] = assay: Nematicidal activity against Heterodera zeae infective stage larvae assessed as nematode mortality at 2% under dark conditions measured 5 to 60 min post dose by stereoscopic microscopy; format: functional, organism-based; in short: as §2
Heterodera zeae [15] = assay: Nematicidal activity against Heterodera zeae infective stage larvae assessed as nematode mortality at 5% under dark conditions measured 5 to 60 min post dose by stereoscopic microscopy; format: functional, organism-based; in short: as §2
Heterodera zeae [16] = assay: Nematicidal activity against Heterodera zeae infective stage larvae assessed as nematode mortality at 0.125% under light conditions measured 5 to 60 min post dose by stereoscopic microscopy; format: functional, organism-based; in short: as §2
Heterodera zeae [17] = assay: Nematicidal activity against Heterodera zeae infective stage larvae assessed as nematode mortality at 0.25% under light conditions measured 5 to 60 min post dose by stereoscopic microscopy; format: functional, organism-based; in short: as §2
Heterodera zeae [18] = assay: Nematicidal activity against Heterodera zeae infective stage larvae assessed as nematode mortality at 0.5% under light conditions measured 5 to 60 min post dose by stereoscopic microscopy; format: functional, organism-based; in short: as §2
Heterodera zeae [19] = assay: Nematicidal activity against Heterodera zeae infective stage larvae assessed as nematode mortality at 1% under light conditions measured 5 to 60 min post dose by stereoscopic microscopy; format: functional, organism-based; in short: as §2
Heterodera zeae [20] = assay: Nematicidal activity against Heterodera zeae infective stage larvae assessed as nematode mortality at 2% under light conditions measured 5 to 60 min post dose by stereoscopic microscopy; format: functional, organism-based; in short: as §2
Heterodera zeae [21] = assay: Nematicidal activity against Heterodera zeae infective stage larvae assessed as nematode mortality at 5% under light conditions measured 5 to 60 min post dose by stereoscopic microscopy; format: functional, organism-based; in short: as §2
Heterodera zeae [22] = assay: Nematicidal activity against Heterodera zeae infective stage larvae assessed as nematode mortality at 0.125% under dark conditions measured 48 hr post dose by stereoscopic microscopy; format: functional; in short: as §1
Heterodera zeae [23] = assay: Nematicidal activity against Heterodera zeae infective stage larvae assessed as nematode mortality at 0.25% under dark conditions measured 48 hr post dose by stereoscopic microscopy; format: functional; in short: as §1
Heterodera zeae [24] = assay: Nematicidal activity against Heterodera zeae infective stage larvae assessed as nematode mortality at 0.125% under dark conditions measured 24 hr post dose by stereoscopic microscopy; format: functional; in short: as §1
Heterodera zeae [25] = assay: Nematicidal activity against Heterodera zeae infective stage larvae assessed as nematode mortality at 0.25% under dark conditions measured 24 hr post dose by stereoscopic microscopy; format: functional; in short: as §1
Heterodera zeae [26] = assay: Nematicidal activity against Heterodera zeae infective stage larvae assessed as nematode mortality at 0.5% under dark conditions measured 24 hr post dose by stereoscopic microscopy; format: functional; in short: as §1
Heterodera zeae [27] = assay: Nematicidal activity against Heterodera zeae infective stage larvae assessed as nematode mortality at 1% under dark conditions measured 72 hr post dose by stereoscopic microscopy; format: functional; in short: as §1
Heterodera zeae [28] = assay: Nematicidal activity against Heterodera zeae infective stage larvae assessed as nematode mortality at 1% under dark conditions measured 48 hr post dose by stereoscopic microscopy; format: functional; in short: as §1
Heterodera zeae [29] = assay: Nematicidal activity against Heterodera zeae infective stage larvae assessed as nematode mortality at 1% under light conditions measured 72 hr post dose by stereoscopic microscopy; format: functional; in short: as §1
Heterodera zeae [30] = assay: Nematicidal activity against Heterodera zeae infective stage larvae assessed as nematode mortality at 1% under light conditions measured 48 hr post dose by stereoscopic microscopy; format: functional; in short: as §1
Heterodera zeae [31] = assay: Nematicidal activity against Heterodera zeae infective stage larvae assessed as nematode mortality at 0.125% under dark conditions measured 72 hr post dose by stereoscopic microscopy; format: functional; in short: as §1
Heterodera zeae [32] = assay: Nematicidal activity against Heterodera zeae infective stage larvae assessed as nematode mortality at 0.25% under dark conditions measured 72 hr post dose by stereoscopic microscopy; format: functional; in short: as §1
Heterodera zeae [33] = assay: Nematicidal activity against Heterodera zeae infective stage larvae assessed as nematode mortality at 0.5% under dark conditions measured 72 hr post dose by stereoscopic microscopy; format: functional; in short: as §1
Heterodera zeae [34] = assay: Nematicidal activity against Heterodera zeae infective stage larvae assessed as nematode mortality at 0.5% under dark conditions measured 48 hr post dose by stereoscopic microscopy; format: functional; in short: as §1
Heterodera zeae [35] = assay: Nematicidal activity against Heterodera zeae infective stage larvae assessed as nematode mortality at 0.125% under light conditions measured 72 hr post dose by stereoscopic microscopy; format: functional; in short: as §1
Heterodera zeae [36] = assay: Nematicidal activity against Heterodera zeae infective stage larvae assessed as nematode mortality at 0.25% under light conditions measured 72 hr post dose by stereoscopic microscopy; format: functional; in short: as §1

| Compound | mortality (Heterodera zeae [1]) [%] | mortality (Heterodera zeae [2]) [%] | mortality (Heterodera zeae [3]) [%] | mortality (Heterodera zeae [4]) [%] | mortality (Heterodera zeae [5]) [%] | mortality (Heterodera zeae [6]) [%] | mortality (Heterodera zeae [7]) [%] | mortality (Heterodera zeae [8]) [%] | mortality (Heterodera zeae [9]) [%] | Activity (Heterodera zeae [10]) | Activity (Heterodera zeae [11]) | Activity (Heterodera zeae [12]) | Activity (Heterodera zeae [13]) | Activity (Heterodera zeae [14]) | Activity (Heterodera zeae [15]) | Activity (Heterodera zeae [16]) | Activity (Heterodera zeae [17]) | Activity (Heterodera zeae [18]) | Activity (Heterodera zeae [19]) | Activity (Heterodera zeae [20]) | further results |
| --- | --- | --- | --- | --- | --- | --- | --- | --- | --- | --- | --- | --- | --- | --- | --- | --- | --- | --- | --- | --- | --- |
| O=C(O)c1ccccc1 [BENZOIC ACID] | 40 | 10 | 0 | 0 | 0 | 0 | 0 | 0 | 0 | inactive | inactive | inactive | inactive | inactive | inactive | inactive | inactive | inactive | inactive | inactive | Activity (Heterodera zeae [21]): inactive; mortality (Heterodera zeae [22]): 0%; mortality (Heterodera zeae [23]): 10%; mortality (Heterodera zeae [24]): 0%; mortality (Heterodera zeae [25]): 0%; mortality (Heterodera zeae [26]): 0%; mortality (Heterodera zeae [27]): 80%; mortality (Heterodera zeae [28]): 70%; mortality (Heterodera zeae [29]): 70%; mortality (Heterodera zeae [30]): 50%; mortality (Heterodera zeae [31]): 0%; mortality (Heterodera zeae [32]): 50%; mortality (Heterodera zeae [33]): 80%; mortality (Heterodera zeae [34]): 50%; mortality (Heterodera zeae [35]): 0%; mortality (Heterodera zeae [36]): 0% |
| COc1ccc(C(=O)O)cc1 [p-ANISIC ACID] | 50 | 40 | 50 | 10 | 20 | 10 | 10 | 30 | 40 | inactive | inactive | inactive | inactive | inactive | inactive | inactive | inactive | inactive | inactive | inactive | Activity (Heterodera zeae [21]): inactive; mortality (Heterodera zeae [22]): 20%; mortality (Heterodera zeae [23]): 40%; mortality (Heterodera zeae [24]): 10%; mortality (Heterodera zeae [25]): 30%; mortality (Heterodera zeae [26]): 50%; mortality (Heterodera zeae [27]): 90%; mortality (Heterodera zeae [28]): 60%; mortality (Heterodera zeae [29]): 80%; mortality (Heterodera zeae [30]): 50%; mortality (Heterodera zeae [31]): 50%; mortality (Heterodera zeae [32]): 80%; mortality (Heterodera zeae [33]): 80%; mortality (Heterodera zeae [34]): 50%; mortality (Heterodera zeae [35]): 40%; mortality (Heterodera zeae [36]): 50% |
| COc1c(O)cc2oc(-c3ccc(O)c(O)c3)c(O)c(=O)c2c1O [PATULETIN] | 100 | 20 | 20 | 50 | 70 | 20 | 20 | 20 | 40 | inactive | inactive | inactive | inactive | inactive | inactive | inactive | inactive | inactive | inactive | inactive | Activity (Heterodera zeae [21]): inactive; mortality (Heterodera zeae [22]): 0%; mortality (Heterodera zeae [23]): 10%; mortality (Heterodera zeae [24]): 0%; mortality (Heterodera zeae [25]): 0%; mortality (Heterodera zeae [26]): 0%; mortality (Heterodera zeae [27]): 60%; mortality (Heterodera zeae [28]): 60%; mortality (Heterodera zeae [29]): 100%; mortality (Heterodera zeae [30]): 40%; mortality (Heterodera zeae [31]): 0%; mortality (Heterodera zeae [32]): 10%; mortality (Heterodera zeae [33]): 20%; mortality (Heterodera zeae [34]): 20%; mortality (Heterodera zeae [35]): 100%; mortality (Heterodera zeae [36]): 100% |
| CCCCCCCCCCCCCCCC(=O)O [PALMITIC ACID] | 70 | 50 | 80 | 0 | 10 | 0 | 0 | 0 | 0 | inactive | inactive | inactive | inactive | inactive | inactive | inactive | inactive | inactive | inactive | inactive | Activity (Heterodera zeae [21]): inactive; mortality (Heterodera zeae [22]): 0%; mortality (Heterodera zeae [23]): 20%; mortality (Heterodera zeae [24]): 0%; mortality (Heterodera zeae [25]): 0%; mortality (Heterodera zeae [26]): 0%; mortality (Heterodera zeae [27]): 80%; mortality (Heterodera zeae [28]): 80%; mortality (Heterodera zeae [29]): 80%; mortality (Heterodera zeae [30]): 70%; mortality (Heterodera zeae [31]): 50%; mortality (Heterodera zeae [32]): 70%; mortality (Heterodera zeae [33]): 70%; mortality (Heterodera zeae [34]): 50%; mortality (Heterodera zeae [35]): 0%; mortality (Heterodera zeae [36]): 50% |
